Assay results collected from several papers.
Compare with care: the assays were run in different laboratories.
SLC18A2: Synaptic vesicular amine transporter (SLC18A2, Homo sapiens, UniProt Q05940)
LATS1: Serine/threonine-protein kinase LATS1 (LATS1, Homo sapiens, UniProt O95835)
ADRA2A: Alpha-2A adrenergic receptor (ADRA2A, Homo sapiens, UniProt P08913)

| SMILES | target | test | setting | endpoint | result |
| --- | --- | --- | --- | --- | --- |
| CN(C)CCCN1c2ccccc2Sc2ccc(Cl)cc21 | SLC18A2 | transporter uptake, inhibitor |  | IC50 | 3400 nM |
| Cc1cc(-c2ccnc3[nH]cc(F)c23)cc(F)c1[C@@]1(O)[C@H](C)CN(C2CCS(=O)(=O)CC2)C[C@@H]1C | LATS1 | binding, TR-FRET |  | Kd | 2.5 nM |
| Cc1cc(Oc2ncccc2CN2CCN(c3ccccc3)CC2)ccc1-c1c(C)c(=O)[nH]c(=O)n1C | ADRA2A | cAMP, agonist, luciferase |  | EC50 | 10700 nM |
| COc1ccc(CN=c2[nH]c(N3CCC[C@H]3CO)ncc2C(=O)NCc2ncccn2)cc1Cl | SLC18A2 | transporter uptake, inhibitor |  | IC50 | 9670 nM |
| Nc1nc2c(ncn2COCCO)c(=O)[nH]1 | Carbonic anhydrase 2 (CA2, Homo sapiens, UniProt P00918) | enzyme activity, inhibitor, absorbance | pH 7.4 | IC50 | 13800 nM |
| O=C(O)c1cc2ccc(C#CC3(O)CCCCC3)cc2n1-c1ccccc1 | Microphthalmia-associated transcription factor (Homo sapiens, UniProt O75030) | binding, ITC |  | Kd | 13400 nM |
| CC(C)(C)NC(=O)C1CCN(Cc2cccc(NC(=O)c3ccc(F)cc3)c2)CC1 | Atypical chemokine receptor 3 (ACKR3, Homo sapiens, UniProt P25106) | β-arrestin recruitment, agonist, luciferase |  | EC50 | 10 nM |
| Cc1cc(Oc2ncccc2CN2CCN(c3cccc(Cl)c3Cl)CC2)ccc1-c1c(C)c(=O)[nH]c(=O)n1C | ADRA2A | ligand displacement, radioligand |  | Ki | 214 nM |
| O=C1Nc2ccc(Cl)cc2[C@@](C#CC2CC2)(C(F)(F)F)O1 | SLC18A2 | transporter uptake, inhibitor |  | IC50 | 6120 nM |
| Cc1cc(Oc2ncccc2CN2CCN(Cc3ccc(F)cc3)CC2)ccc1-c1c(C)c(=O)[nH]c(=O)n1C | ADRA2A | ligand displacement, radioligand |  | Ki | 2210 nM |
| OC1(c2ccc(-c3ccnc4[nH]cc(F)c34)cc2)CCCNC1 (stereo not shown) | LATS1 | enzyme activity, inhibitor, radiometric |  | IC50 | 26 nM |
| CCc1nn(CCCN2CCN(c3cccc(Cl)c3)CC2)c(=O)n1CCOc1ccccc1 | SLC18A2 | transporter uptake, inhibitor, radiometric | cell membranes | IC50 | 667 nM |
| COc1ccc(Cl)cc1N1CCN(Cc2cccnc2Oc2ccc(-c3c(C)c(=O)[nH]c(=O)n3C)c(C)c2)CC1 | ADRA2A | ligand displacement, radioligand |  | Ki | 76.5 nM |
